In ChEMBL document CHEMBL1268912, “Antidiabetic and antiobesity effects of Ampkinone (6f), a novel small molecule activator of AMP-activated protein kinase” (J Med Chem, 2010) one finds Activity, fold change (FC) and EC50 data, which are given here for 15 compounds.

Assay [1] in a line: Activation of ACC phosphorylation at S79 at 10 uM by Western blotting relative to control. The method in brief: (§1)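 L6 cells, serum-starved 6 h, treated with 10 μM for set times (10 min to 6 h). RIPA lysates (40 μg) run on SDS-PAGE and blotted to nitrocellulose. Blocked in TBS-Tween with 5% milk. Probed overnight at 4 °C with anti-ACC (pS79) or anti-AMPK (pT172) and the total-protein antibodies. HRP secondary antibody, ECL detection.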
For orientation: In western blotting, separated proteins are transferred to a membrane and probed.

Assay [2] is described as follows: Activation of AMPK assessed as phosphorylation of T172 at 10 uM by Western blotting relative to control. In a few lines:
as §1

A further assay relates to L6. The experiment in a line: Induction of ACC phosphorylation in […] cells after 10 mins. Format: cell-based. The method in brief:
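L6, C2C12 or 3T3-L1 cells, serum-starved 6 h, were treated for 1 h with graded concentrations (0–20 μM); L6 cells were also given a 10 μM time course. Lysates were immunoblotted for AMPK pT172, ACC pS79 and the total proteins, with ECL detection.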

Assay [3] has as its system C2L12. Put plainly: Induction of ACC phosphorylation in mouse […] cells after 1 hr.
Assay [4] has as its system Mus musculus. The experiment in a line: Antiobesity activity in diet induced obese mouse assessed as change in body weight at 10 mg/kg, sc qd. The format is functional, organism-based. Details: dose 10 mg/kg. The method in brief: (§2)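 DIO C57BL/6J males (high-fat diet, 60% of calories from fat, for 8 weeks) were given 10 mg/kg/day sc in PEG400 or vehicle for 30 days, n = 7 per group. Body weight and food intake were recorded every 3 days.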

In assay [5] the test system is Mus musculus. Put plainly: Induction of AMPK phosphorylation in diet induced obese mouse liver at 10 mg/kg, sc qd by immunoblotting. The format is functional, organism-based. Details: dose 10 mg/kg. In a few lines: (§3)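 DIO mice were dosed 10 mg/kg/day sc in PEG400 or vehicle for 1 month, n = 7 per group, then fasted 24 h. Liver and muscle lysates were immunoblotted for phospho-AMPK/ACC and the total proteins.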

In assay [6] the test system is Mus musculus. The experiment in a line: Antidiabetic activity in diet induced obese mouse assessed as reduction in insulin level at 10 mg/kg, sc qd. Details: dose 10 mg/kg. Format: functional, organism-based. In a few lines:
(§4)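 DIO mice were male C57BL/6J fed a 60%-fat diet from 4 weeks of age for 8 weeks. Dosed 10 mg/kg/day sc in PEG400 or vehicle for 1 month, n = 7 per group. Serum insulin was measured by mouse insulin ELISA and blood glucose by glucometer. Mean ± SD; Student's t test/ANOVA.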

Assay [7] relates to C2C12. Put plainly: Increase in AMPK-mediated glucose uptake in mouse C2C12 cells by confocal laser scanning microscopy. The format is cell-based. The method in brief: (§5)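 C2C12 myocytes were differentiated in 2% horse serum, held in low-glucose serum-free medium for 4 h, then treated for 1 h in glucose-free DMEM at 10 μM. In the CLSM chamber at 37 °C, 5 μM Cy3-Glc-R was injected and images taken every 7 s to follow fluorescence uptake.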

Assay [8] concerns Mus musculus. The experiment in a line: Antidiabetic activity in diet induced obese mouse assessed as reduction in glucose level at 10 mg/kg, sc qd. The format is functional, organism-based. Details: dose 10 mg/kg. In a few lines:
as §4

Assay [9] concerns 3T3-L1. Put plainly: Induction of ACC phosphorylation in mouse 3T3L1 cells after 1 hr.
Assay [10] concerns C2C12. Put plainly: Increase in AMPK-mediated glucose uptake in mouse C2C12 cells assessed as increase in fluorescent intensity by confocal laser scanning microscopy. The format is cell-based. The method in brief:
as §5

Assay [11] concerns Mus musculus. Put plainly: Antiobesity activity in diet induced obese mouse assessed as change in food intake at 10 mg/kg, sc qd. The format is functional, organism-based. Details: dose 10 mg/kg. The method in brief:
as §2

For the next assay, the system named is L6 (Rattus norvegicus). The experiment in a line: Increase in AMPK-mediated glucose uptake in rat L6 cells by confocal laser scanning microscopy in presence of compound C.
Assay [12] addresses AMP-activated protein kinase, AMPK (Homo sapiens) (UniProt P54646+O43741+P54619+Q9UGJ0+Q9Y478+Q13131+Q9UGI9). The experiment in a line: Induction of AMPK phosphorylation in human HeLa cells. Format: cell-based. The method in brief: (§6)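 HeLa cells lack endogenous LKB1. They were transfected for 24 h with HA-tagged LKB1 in pcDNA3.1 or mock-transfected. After 6 h serum starvation, cells were exposed to 10 μM for set times. Lysates were immunoblotted for AMPK (pT172), total AMPK and HA.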

For assay [13], the system named is Mus musculus. The experiment in a line: Induction of AMPK phosphorylation in diet induced obese mouse muscle at 10 mg/kg, sc qd by immunoblotting. The format is functional, organism-based. Details: dose 10 mg/kg. The method in brief: as §3
The subject of assay [14] is 3T3-L1. Put plainly: Induction of AMPK phosphorylation in mouse 3T3L1 cells after 1 hr.
Assay [15] addresses T1, Serine/threonine-protein kinase STK11 (Homo sapiens) (UniProt Q15831).
T1 sequence (whole entry): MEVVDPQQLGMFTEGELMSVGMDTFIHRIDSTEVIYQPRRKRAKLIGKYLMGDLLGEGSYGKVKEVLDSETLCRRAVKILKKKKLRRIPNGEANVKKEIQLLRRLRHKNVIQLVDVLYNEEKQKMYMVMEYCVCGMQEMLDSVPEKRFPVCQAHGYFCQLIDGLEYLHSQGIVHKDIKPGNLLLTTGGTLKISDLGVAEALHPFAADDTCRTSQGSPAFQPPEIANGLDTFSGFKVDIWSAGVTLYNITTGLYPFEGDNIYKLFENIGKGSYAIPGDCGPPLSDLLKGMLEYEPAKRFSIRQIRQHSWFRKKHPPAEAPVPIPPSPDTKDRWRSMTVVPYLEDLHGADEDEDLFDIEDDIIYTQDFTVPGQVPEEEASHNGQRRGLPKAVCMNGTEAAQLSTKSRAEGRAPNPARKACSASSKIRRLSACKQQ
Put plainly: Activation of LKB1 expressed in human HeLa cells assessed as increase in AMPK phosphorylation. The format is cell-based. In a few lines: as §6

For assay [16], the system named is C2L12. Put plainly: Induction of AMPK phosphorylation in mouse […] cells after 1 hr.
Assay [17] is described as follows: Induction of AMPK phosphorylation in […] cells […]. Format: cell-based. The conditions noted are these: L6, 10 min.

pEC50: −log10 of the molar value. Activity calls are given as the source filed them. The calls are words filed in the database; no cut-off is given here.

For `CC1(C)Oc2cc(F)ccc2-c2ccc3c(c21)C(=O)N(c1ccc(C(=O)c2ccccc2)cc1)C3=O`, the Activity in assay [1] came to 156%; in [2] it was 186%.
For the compound `COc1ccc2c(c1O)OC(C)(C)c1c-2ccc2c1C(=O)NC2=O`, the Activity in assay [1] came out at 123%; in assay [2] it was 158%.
Take `COc1ccc2c(c1O)OC(C)(C)c1c-2ccc2c1C(=O)N(c1cccc(-c3ccccc3)c1)C2=O`: the results for the Activity in assay [1] and in assay [2] were 201% and 175%, respectively.
On the same counts, the results for `COc1ccc2c(c1O)OC(C)(C)c1c-2ccc2c1C(=O)N(c1ccc(-c3nc4ccccc4o3)cc1)C2=O` are 91% and 92%.
As to `COc1ccc2c(c1O)OC(C)(C)c1c-2ccc2c1C(=O)N(C)C2=O`, the Activity in assay [1] stood at 145%; in assay [2], 205%.
For the compound `COc1ccc2c(c1O)OC1(CCCC1)c1c-2ccc2c1C(=O)N(c1ccc(C(=O)c3ccccc3)cc1)C2=O`, the values for the Activity in assay [1] and in [2] were 51% and 113%, respectively.
Regarding `COc1ccc2c(c1O)OC(C)(C)c1c-2ccc2c1C(=O)N(c1ccc3c(c1)-c1ccccc1C3=O)C2=O`, the Activity in assay [1] worked out at 154%; in assay [2], 249%.
Turning to `COc1ccc2c(c1O)OC(C)(C)c1c-2ccc2c1C(=O)N(c1ccccc1)C2=O`, the Activity was determined as 254% in [1] and 273% in [2].
The like results for `COc1ccc2c(c1O)OC(C)(C)c1c-2ccc2c1C(=O)N(c1ccc(-c3ccccc3)cc1)C2=O` were, in that order, 114% and 160%.
On to `COc1ccc2c(c1)OC(C)(C)c1c-2ccc2c1C(=O)N(c1ccc(C(=O)c3ccccc3)cc1)C2=O`, for which the values for the Activity in [1] and in assay [2] were 154% and 159%, respectively.
In general, pEC50 refers to the EC50 on a negative log10 scale, so that one unit is a factor of ten. Turning to `COc1ccc2c(c1O)OC(C)(C)c1c-2ccc2c1C(=O)N(c1ccc(C(=O)c3ccccc3)cc1)C2=O` [AMPKINONE], the outcome (with L6; with Mus musculus [5]; in the assay on Mus musculus [6]; in the assay with Mus musculus [8]; with C2C12 [10]; in assay [12]) was Active. In addition, the result (in the assay on Mus musculus [13]; in [15]) was Active. Further, the Activity result is “Dose-dependent effect” with C2L12 [3]; “Dose-dependent effect” with 3T3-L1 [9]; 295% in assay [1]; 322% in assay [2]; “Dose-dependent effect” in the assay on 3T3-L1 [14]; “Dose-dependent effect” with C2L12 [16]. Also, the outcome in the assay with Mus musculus [4], with Mus musculus [11] and with L6 (Rattus norvegicus) was inactive. Also, the fold change (FC) in the assay on C2C12 [7] was 3.2. In [17], this compound showed a negative logarithm of the EC50 (pEC50) of 5.37.
In the case of `CC1(C)Oc2ccccc2-c2ccc3c(c21)C(=O)N(c1ccc(C(=O)c2ccccc2)cc1)C3=O`, the results for the Activity in assay [1] and in assay [2] were 92% and 203%, respectively.
On to `COc1ccc2c(c1O)OC(C)(C)c1c-2ccc2c1C(=O)N(c1ccc(C(C)=O)cc1)C2=O`, for which the values for the Activity in [1] and in assay [2] were 384% and 264%, respectively.
Turning to `COc1ccc2c(c1O)OC(C)(C)c1c-2ccc2c1C(=O)N(Cc1ccccc1)C2=O`, the Activity in assay [1] came out at 194%; in [2], 165%.
Take `COc1ccc2c(c1O)OC(C)(C)c1c-2ccc2c1C(=O)N(c1ccc(Cc3ccccc3)cc1)C2=O`: the Activity in assay [1] came out at 129%; in assay [2] it was 169%.
